Published values pooled from the literature.
Each line is one published result; the experiments were not run side by side.
Target: Carbonic anhydrase 1 (CA1, Homo sapiens, UniProt P00915)
Effect on: enzyme activity
Action: inhibitor

SMILES	method	endpoint	result
CC(C)c1cc2c(c(O)c1O)[C@@]1(C(=O)O)CCCC(C)(C)[C@@H]1CC2	–	IC50	3.1 nM
N#C[Se]CCCCOc1ccc2c(-c3ccccc3)cc(=O)oc2c1	stopped-flow	Ki	> 100000 nM
NC(=S)N/N=C1/c2ccccc2[C@@H]2[C@H]1[C@@H](c1ccc(C(F)(F)F)cc1)[C@H](C(=O)c1ccc(C(F)(F)F)cc1)[C@H]2c1ccc(C(F)(F)F)cc1 (racemic)	absorbance	IC50	570 nM
Cc1ccc(C(=O)Nc2ccc3c(c2)C=CCP(=O)(O)O3)cc1	stopped-flow	Ki	> 10000 nM
NC(=S)N/N=C1/c2ccccc2[C@@H]2[C@H]1[C@@H](c1ccccc1)[C@H](C(=O)c1ccccc1)[C@H]2c1ccccc1 (racemic)	absorbance	IC50	1550 nM
O=C(Nc1ccc2c(c1)C=CCP(=O)(O)O2)c1ccccc1I	stopped-flow	Ki	> 10000 nM
CC(C)c1cc2c(c(O)c1O)[C@@]13CCCC(C)(C)[C@@H]1C[C@@H]2OC3=O	–	Ki	2.3 nM
O=C(Nc1cccc(C(F)(F)F)c1)Nc1ccc2c(c1)C=CCP(=O)(O)O2	stopped-flow	Ki	> 10000 nM
Cc1c(Cl)c(=O)oc2cc(OCCCC[Se]C#N)ccc12	stopped-flow	Ki	> 100000 nM
NC(=S)N/N=C1/c2ccccc2[C@@H]2[C@H]1[C@@H](c1ccoc1)[C@H](C(=O)c1ccco1)[C@H]2c1ccoc1	absorbance	IC50	434 nM
CC(C)c1cc2c(c(O)c1O)[C@@]13CCCC(C)(C)[C@@H]1[C@@H](O)[C@@H]2OC3=O	–	IC50	1.63 nM
NC(=S)N/N=C1/c2ccccc2[C@@H]2[C@H]1[C@@H](c1cccs1)[C@H](C(=O)c1cccs1)[C@H]2c1cccs1 (racemic)	absorbance	IC50	774 nM
O=C(Nc1ccc(Cl)cc1)Nc1ccc2c(c1)C=CCP(=O)(O)O2	stopped-flow	Ki	> 10000 nM
CC(C)c1cc2c(c(O)c1O)[C@@]13CCCC(C)(C)[C@@H]1[C@H](OC3=O)[C@H]2O	–	Ki	0.12 nM
Cc1ccc([C@H]2[C@H](C(=O)c3cccs3)[C@@H](c3cccs3)[C@@H]3c4ccccc4/C(=N/NC(N)=S)[C@@H]32)cc1 (racemic)	absorbance	IC50	1670 nM
